This passage reports IC50 results from ChEMBL document CHEMBL1124118, “Design, synthesis, and antineoplastic activity of 2'-deoxy-2'-methylidenecytidine” (J Med Chem, 1988).

In brackets after ≈: the same amount, converted by molar mass. A value given as a limit tells only on which side of the number the result lay.

Assay type in all cases: functional, cell-based
Test [1] concerns TE-2. The experiment in a line: In vitro inhibitory effect on growth of human esophagus […] cell lines (TE2). Summed up: (§1)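 MTT growth-inhibition assay (Carmichael method). Tumor cells seeded at 1 × 10^4 per well and incubated with or without compound for 72 h. MTT then added and OD(550-660 nm) read. % inhibition = [1 − (OD sample / OD control)] × 100. IC50 (μg/mL) taken as the concentration giving 50% inhibition of cell growth.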

The test system of test [2] is PC10. The experiment in a line: In vitro inhibitory effect on growth of human lung squamous cell carcinoma cell lines (PC10). Summed up: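 Cells seeded at 1 × 10^4/well and incubated with or without compound for 72 h. MTT was then added and OD(550-660 nm) was read. % inhibition = [1 − (OD of sample well / OD of control well)] × 100. IC50 (μg/mL) is the concentration giving 50% inhibition of cell growth.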

The test system of test [3] is T-24. The experiment in a line: In vitro inhibitory effect on growth of human bladder transitional-carcinoma cell lines (T24). The gist of the method:
as §1

Test [4] relates to CCRF-CEM. In words: In vitro inhibitory effect on growth of human T-cell acute lymphoblastoid leukemic CCRFCEM cell lines. The gist of the method:
as §1

In test [5] the test system is MOLT-4. The experiment in a line: In vitro inhibitory effect on growth of human T-cell acute lymphoblastic leukemic MOLT 4 cell lines. The gist of the method: as §1
Test [6] deals with K562. The experiment in a line: In vitro inhibitory effect on growth of human chronic myelogenous leukemic K562 cell lines. Summed up:
as §1

Test [7] has as its system L1210. The experiment in a line: In vitro inhibitory effect on growth of mouse leukemic L1210 cell lines. The gist of the method: as §1
In test [8] the test system is SW480. In words: In vitro inhibitory effect on growth of human colon adenocarcinoma cell lines (SW480). Summed up: as §1
In test [9] the test system is PC10. The experiment in a line: In vitro inhibitory effect on growth of human lung squamous cell carcinom cell lines (PC10). The gist of the method:
as §1

Take `O=c1[nH]cc(F)c(=O)[nH]1` [FLUOROURACIL]: the IC50 is 3.9 µg/mL (≈ 30 µM) in [1]; more than 100 µg/mL in [2]; 6.1 µg/mL (≈ 46.9 µM) in [3]; 40 µg/mL (≈ 308 µM) in test [4]; 3.8 µg/mL (≈ 29.2 µM) in test [5]; 38 µg/mL (≈ 292 µM) in test [6]. Also, the figures for the IC50 in test [7] and in [8] were 0.32 µg/mL (≈ 2.46 µM) and 3.3 µg/mL (≈ 25.4 µM), respectively.
As to `Nc1ccn([C@@H]2O[C@H](CO)[C@@H](O)[C@@H]2O)c(=O)n1` [CYTARABINE], the IC50 in test [1] is more than 100 µg/mL; in test [2], more than 100 µg/mL; in test [3] it was more than 100 µg/mL; in test [4], 0.065 µg/mL (≈ 0.267 µM); in test [5], 0.056 µg/mL (≈ 0.23 µM); in test [6], 3.2 µg/mL (≈ 13.2 µM). Further, the IC50 is 0.097 µg/mL (≈ 0.399 µM) in test [7] and more than 100 µg/mL in [8].
In the case of `C=C1C(n2ccc(N)nc2=O)O[C@H](CO)[C@@H]1O` (some centres undefined), the IC50 in test [1] came out at 2.9 µg/mL (≈ 12.1 µM); in [9] it was 60.5 µg/mL (≈ 253 µM); in [3], 3.7 µg/mL (≈ 15.5 µM); in [4], 0.047 µg/mL (≈ 0.196 µM); in test [5], 0.025 µg/mL (≈ 0.105 µM); in test [6] it was 1.2 µg/mL (≈ 5.02 µM). Moreover, the results for the IC50 in test [7] and in test [8] were 0.11 µg/mL (≈ 0.46 µM) and 3.8 µg/mL (≈ 15.9 µM), respectively.
